{"source": "PubChem BioAssay AID1537", "about": "(The Scripps Research Institute Molecular Screening Center, 2009)", "note": "Some of the results follow. The source made the active and inactive calls.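 How the source made its calls: active means inhibition above the hit cutoff derived for the primary screen (cut at about 15% in these data); inactive means the rest.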", "data": [{"molecular_target": "Serine hydrolase RBBP9 (Homo sapiens) (UniProt O75884)", "sequence (O75884 whole entry, looked up)": "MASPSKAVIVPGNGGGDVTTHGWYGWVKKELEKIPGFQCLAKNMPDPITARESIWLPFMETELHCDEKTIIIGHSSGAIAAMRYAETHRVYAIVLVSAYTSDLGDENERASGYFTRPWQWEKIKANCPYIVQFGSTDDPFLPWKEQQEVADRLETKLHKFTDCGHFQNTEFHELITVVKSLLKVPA", "test": "RBBP9 serine hydrolase blockers re-tested – biochemical, fluorescence polarization, FP-Rh probe, triplicate, confirmation (AID 1537);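 further: 0% = RBBP9 with DMSO and 100% = wells lacking RBBP9 protein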", "settings": "recombinant RBBP9, FP-Rh probe fluorescence polarization; at 7.94 µM; active compounds read high", "method_in_brief": "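Test system: RBBP9 serine hydrolase enzyme, human | Probe or stimulus: FP-Rh fluorophosphonate-rhodamine activity probe labelling RBBP9 | Incubation: 30 min preincubation at 25 °C, 45 min probe labelling | Technique: Fluorescence polarization, excitation 525 nm, emission 598 nm | Measure: % inhibition versus controls | Control set: no-enzyme and DMSO wells | Replication: Triplicate wells per compound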", "values": [{"smiles": "CC(C)OCCCNC(=O)CNC(=O)c1cccs1", "inhibition": "11% (inactive)"}, {"smiles": "COc1cccc(NC(=O)c2ccc3c(SCC(=O)O)c4c(nc3c2)CCCC4)c1", "inhibition": "6.99% (inactive)"}, {"smiles": "CCC(=O)N1CCCc2ccccc21", "inhibition": "0.8% (inactive)"}, {"smiles": "CCc1ccccc1NC1c2ccccc2C(=O)N1c1cccnc1", "note": "(stereo not drawn)", "inhibition": "3.9% (inactive)"}, {"smiles": "C=CS(=O)c1sc(Cl)c(N2CCOCC2)c1[N+](=O)[O-]", "note": "(stereo not drawn)", "inhibition": "34.7% (active)"}, {"smiles": "CC1=NOC(=O)/C1=C\\c1ccccc1", "inhibition": "4.74% (inactive)"}, {"smiles": "COc1cc(/C=N/NC(=O)Nc2ccccc2)ccc1OCCOc1ccccc1C", "inhibition": "0.38% (inactive)"}, {"smiles": "O=c1[nH]n(-c2ccc([N+](=O)[O-])cc2)c(=O)c2ccccc12", "inhibition": "20.4% (active)"}, {"smiles": "CCC(=O)c1ccc(OCC(O)CN2CCN(c3cccc(C(F)(F)F)c3)CC2)cc1", "note": "(stereo not drawn)", "inhibition": "7.26% (inactive)"}, {"smiles": "COc1ccc2c(c1)C(C)=CC(C)(C)N2C(=O)Nc1ccccc1", "inhibition": "2.49% (inactive)"}, {"smiles": "COc1cc(C2C(C(=O)OCCC#N)=C(C)NC3=C2S(=O)(=O)c2ccccc23)cc(OC)c1OC", "note": "(stereo not drawn)", "inhibition": "1.17% (inactive)"}, {"smiles": "C/C(=N/Nc1nc(-c2ccccc2)c(CC(=O)O)s1)c1ccccc1", "inhibition": "31.2% (active)"}, {"smiles": "Nn1c(Cc2cccc3ccccc23)nnc1SCC(=O)N1CC(=O)Nc2ccccc21", "inhibition": "6.4% (inactive)"}, {"smiles": "O=C1C=CC(=O)N1c1ccc(N2CCCCC2)cc1", "inhibition": "25.9% (active)"}, {"smiles": "Cc1cc([N+](=O)[O-])nn1Cc1ccc(F)cc1", "inhibition": "11.8% (inactive)"}, {"smiles": "Cn1sc(=O)c2cc(S(=O)(=O)NC3CC3)ccc21", "inhibition": "26.9% (active)"}, {"smiles": "Cc1ccc(NC(=O)CN2CCC(C(N)=O)CC2)cc1[N+](=O)[O-]", "inhibition": "2.36% (inactive)"}, {"smiles": "COc1ccc(NS(=O)(=O)c2cc(NC(=O)CC(=O)c3ccc([N+](=O)[O-])cc3)ccc2C)cc1", "inhibition": "-3.45% (inactive)"}, {"smiles": "O=C(CCCC(=O)N(CC(=O)NC1CCCC1)Cc1ccccc1Cl)Nc1ccccn1", "inhibition": "1.03% (inactive)"}, {"smiles": "CCN(CC)C(=O)N1CCN(C(=O)c2ccc(C)cn2)CC1", "inhibition": "9.27% (inactive)"}, {"smiles": "COCCN(Cc1nc(-c2ccc(C(F)(F)F)cc2)no1)C(C)C", "inhibition": "1.94% (inactive)"}, {"smiles": "Cc1ccnc(-n2sc3ccccc3c2=O)n1", "inhibition": "72.8% (active)"}, {"smiles": "CCOc1ccc2[nH]c(=O)c(C(c3nnnn3CCOC)N3CCOCC3)cc2c1", "note": "(stereo not drawn)", "inhibition": "1.76% (inactive)"}, {"smiles": "O=[N+]([O-])c1c(NCCO)cc(Sc2nc3ccccc3s2)c2nonc12", "inhibition": "45.7% (active)"}, {"smiles": "COc1ccc(-n2nnnc2SCc2nc(N)nc(N3CCOCC3)n2)cc1", "inhibition": "3.53% (inactive)"}, {"smiles": "COc1ccc(N2C(=O)C3CCCN3C2c2cc(OC)c(OC)cc2OC)cc1", "note": "(stereo not drawn)", "inhibition": "3.25% (inactive)"}, {"smiles": "Oc1ccc(N=Cc2sc3ccccc3c2Cl)cc1", "inhibition": "12.5% (inactive)"}, {"smiles": "Cc1cc(F)ccc1S(=O)(=O)N1CCCOC1CNC(=O)C(=O)NCCC1=CCCCC1", "note": "(stereo not drawn)", "inhibition": "10.6% (inactive)"}]}]}
